Measurements published in ChEMBL document CHEMBL1129795, “2-Azetidinone cholesterol absorption inhibitors: structure-activity relationships on the heterocyclic nucleus” (1996).

Legend:
Cricetinae gen. sp. [1] = assay: In vivo for cholesterol absorption inhibitory activity using 7-day cholesterol-fed hamster model (expressed as percent change in cholesteryl esters at 50 mg/kg/day); assay type: functional, Cricetulus griseus
Outline: (§1)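 Hamsters were fed a high-cholesterol diet for 7 days and gavaged once daily with compound in 0.2 mL corn oil. On the last day, animals were sacrificed and hepatic and serum lipids were determined. Results are given as percent change in hepatic cholesteryl ester or serum cholesterol concentration versus diet-fed controls gavaged with corn oil without drug.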

Cricetinae gen. sp. [2] = assay: In vivo cholesterol absorption inhibitory activity using 7-day cholesterol-fed hamster model (expressed as percent change in serum cholesterol at 50 mg/kg/day); assay type: functional, Cricetulus griseus; outline: as §1

SMILES | Change (Cricetinae gen. sp. [1]) [%] | Change (Cricetinae gen. sp. [2]) [%]
COc1ccc([C@H]2N(c3ccc(OC)cc3)C(=O)[C@]2(Cc2ccccc2)c2ccccc2)cc1 | -15 | 23
COc1ccc(N2C(=O)C(CCCc3ccccc3)[C@]2(c2ccc(OC)cc2)C(F)(F)F)cc1 (some centres not stated) | -11 | 0
CCCCOc1ccc([C@@H]2[C@@H](CCCc3ccccc3)C(=O)N2c2ccc(OC)cc2)cc1 | -64 | -34
COc1ccc([C@@H]2[C@@H](CCCc3ccccc3)C(=O)N2C2CC2)cc1 | -61 | -20
COc1ccc([C@@H]2[C@@H](CCCc3ccccc3)C(=O)N2Cc2ccccc2)cc1 | 16 | 0
COc1ccc([C@@H]2[C@H](CCCCc3ccccc3)C(=O)N2c2ccc(OC)cc2)cc1 | -72 | -28
COc1ccc([C@@H]2[C@@H](CCCc3ccccc3)C(=O)N2c2ccc(OC)cc2)cc1 [SCH-48461] | -77.5 | -29
COc1ccc([C@@H]2[C@@H](CCCc3ccccc3)C(=O)N2c2ccc(C)cc2)cc1 | -90 | -38
COc1ccc([C@@H]2[C@@H](CCCc3ccccc3)C(=O)N2C2CCCCC2)cc1 | 0 | 0
COc1ccc([C@@H]2[C@@H](CCCc3ccccc3)C(=O)N2c2ccc(F)cc2)cc1 | -95 | -38
COc1ccc([C@@H]2[C@@H](CCc3ccccc3)C(=O)N2c2ccc(OC)cc2)cc1 | 0 | 0
COc1ccc(N2C(=O)[C@H](CCCc3ccccc3)[C@H]2c2ccc(N(C)C)cc2)cc1 | -60 | -29
COc1ccc([C@@H]2[C@@H](CCCc3ccccc3)C(=O)N2c2ccc(S(C)(=O)=O)cc2)cc1 | -39 | 0
COc1ccc(N2C(=O)[C@H](CCCc3ccccc3)[C@H]2c2ccc(Oc3ccccc3)cc2)cc1 | -77 | -37
COc1ccc(N2C(=O)[C@@H](CCCc3ccccc3)[C@H]2c2ccc3c(c2)OCO3)cc1 | 0 | 0
COc1ccc(N2C(=O)[C@H](CCCc3ccccc3)[C@H]2c2ccc(S(C)(=O)=O)cc2)cc1 | -75 | -26
COc1ccc([C@@H]2[C@@H](CCCc3ccccc3)C(=O)N2c2ccc(C#N)cc2)cc1 | -74 | -35
COc1ccc(N2C(=O)[C@H](CCCc3ccccc3)[C@H]2c2ccc(F)cc2)cc1 | 12 | 0
COc1ccc([C@@H]2[C@@H](CCCc3ccccc3)C(=O)N2c2ccc(C(C)=O)cc2)cc1 | -90 | -40
COc1ccc([C@@H]2[C@H](CCCC3CCCCC3)C(=O)N2c2ccc(OC)cc2)cc1 | -28 | 12
COc1ccc(N2C(=O)[C@H](CCCc3ccccc3)[C@H]2c2ccc(OC(C)(C)C)cc2)cc1 | -80 | -26
COc1ccc(N2C(=O)[C@H](CCCc3ccccc3)[C@H]2c2ccc(NC(C)=O)cc2)cc1 | -26 | -4
COc1ccc([C@@H]2[C@@H](CCCc3ccccc3)C(=O)N2c2cc(F)cc(F)c2)cc1 | -93 | -52
COc1ccc([C@@H]2[C@@H](CCCCCCc3ccccc3)C(=O)N2c2ccc(OC)cc2)cc1 | -17 | -19
COc1ccc([C@@H]2[C@@H](CCCc3ccccc3)C(=O)N2C(C)C)cc1 | -30 | -16
COc1ccc([C@@H]2[C@@H](CCCc3ccccc3)C(=O)N2c2ccc(OC(F)(F)F)cc2)cc1 | -85 | -34

SMILES | Change (Cricetinae gen. sp. [1]) [%] | Change (Cricetinae gen. sp. [2]) [%]
CCCOc1ccc([C@@H]2[C@@H](CCCc3ccccc3)C(=O)N2c2ccc(OC)cc2)cc1 | -95 | -40
COc1ccc([C@@H]2[C@@H](CCCc3ccccc3)C(=O)N2c2ccc(C)c(C)c2)cc1 | -39 | -21
COc1ccc([C@@H]2[C@@H](CCCc3ccccc3)C(=O)N2c2c(OC)cc(OC)cc2OC)cc1 | 0 | 0
COc1ccc([C@@H]2[C@H](CCCCCCc3ccccc3)C(=O)N2c2ccc(OC)cc2)cc1 | 0 | -29
COc1ccc(N2C(=O)[C@H](CCCc3ccccc3)[C@H]2c2ccc(OC)cc2OC)cc1 | -78 | -26
COc1ccc(N[C@H](c2ccc(OC)cc2)[C@@H](CCCc2ccccc2)C(=O)O)cc1 | 0 | -8
COc1ccc(N2C(=O)C(CCCc3ccccc3)C2(c2ccc(OC)cc2)c2ccc(OC)cc2)cc1 (configuration not stated) | 0 | -9
C=CCN1C(=O)[C@H](CCCc2ccccc2)[C@H]1c1ccc(OC)cc1 | 0 | 0
COc1ccc(N2C(=O)[C@H](CCCc3ccccc3)[C@H]2c2ccc(OCc3ccccc3)cc2)cc1 | -48 | -15
COc1ccc([C@@H]2[C@@H](CCCc3ccccc3)C(=O)N2c2ccccc2OC)cc1 | -87 | -49
COc1ccc([C@@H]2[C@H](CCCc3ccccc3)C(=O)N2c2ccc(OC)cc2)cc1 | -95 | -45
COc1ccc([C@@H]2[C@H](CCc3ccccc3)C(=O)N2c2ccc(OC)cc2)cc1 | -19 | 0
COc1ccc([C@@H]2[C@@H](CCCc3ccccc3)C(=O)N2c2ccccc2)cc1 | -95 | -49
CC[C@@]1(CCCc2ccccc2)C(=O)N(c2ccc(OC)cc2)[C@@H]1c1ccccc1 | 0 | 0
COc1ccc([C@H]2NC(=O)[C@@H]2CCCc2ccccc2)cc1 | 0 | 0
COc1ccc(N2C(=O)[C@@H](CCCc3ccccc3)[C@H]2c2ccc(OC(C)C)cc2)cc1 | -78 | -28
COc1ccc(CN2C(=O)[C@H](CCCc3ccccc3)[C@H]2c2ccc(OC)cc2)cc1 | -26 | 0
CCN1C(=O)[C@H](CCCc2ccccc2)[C@H]1c1ccc(OC)cc1 | -21 | -13
CC[C@@]1(CCCc2ccccc2)C(=O)N(c2ccc(OC)cc2)[C@@H]1c1ccc(OC)cc1 | 0 | 0
COc1ccc(N2C(=O)[C@@H](CCCc3ccccc3)[C@H]2c2ccc(OC)c(OC)c2)cc1 | 0 | 0
COc1ccc([C@H]2N(c3ccccc3)C(=O)[C@@]2(F)CCCc2ccccc2)cc1 | -94 | -30
COCc1ccc([C@@H]2[C@@H](CCCc3ccccc3)C(=O)N2c2ccc(OC)cc2)cc1 | -56 | -27
COc1ccc(N2C(=O)[C@H](CCCc3ccccc3)[C@H]2c2ccc(NS(C)(=O)=O)cc2)cc1 | -46 | -8
COc1ccc([C@@H]2[C@@H](CCCc3ccccc3)C(=O)N2c2ccc3c(c2)OCO3)cc1 | -52 | -19
COc1ccc([C@@H]2[C@@H](CCCc3ccccc3)C(=O)N2c2ccc(SC)cc2)cc1 | -70 | -26
